ChEMBL document CHEMBL1124580, “Opioid agonist and antagonist activities of peripherally selective derivatives of naltrexamine and oxymorphamine” (J Med Chem, 1989)

Assays:
Cavia porcellus [1] = species: Cavia porcellus; assay: Maximum percent inhibition of electrically stimulated twitch in guinea pig ileal longitudinal muscle(GPI) preparation; format: functional; settings: Muscle tissue
Method in brief: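 Guinea pig ileal longitudinal muscle, electrically stimulated. Maximum percent inhibition of the twitch determined at 1 μM. Values are means ± SE, with number of experiments.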

Cavia porcellus [2] = species: Cavia porcellus; assay: Antagonistic activity against morphine in guinea pig ileal longitudinal muscle(GPI) preparation; format: functional, Muscle tissue
Method in brief: (§1)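 Guinea pig ileal longitudinal muscle, electrically stimulated twitch. Antagonism measured against morphine. Ke = [antagonist]/(IC50 ratio − 1); the IC50 ratio is morphine IC50 with antagonist over its control IC50 in the same preparation. Values are means ± SE, with number of experiments.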

Mus musculus [3] = assay: Peak antinociceptive potency of compound, 20 min after intracerebro ventricular administration into mice; format: functional
Method in brief: (§2)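 Male Swiss–Webster mice, tail-flick antinociception. Compounds given icv, iv or po, with ED50 taken at peak effect. Some ED50s were estimated from two dose levels. Where drug was insufficient, an approximate range was based on one dose level.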

Mus musculus [4] = assay: Peak antinociceptive potency of compound, 20 min after intravenous administration into mice; format: functional; method in brief: as §2
Mus musculus [5] = assay: Peak antinociceptive potency of compound, 60 min after peroral administration into mice; format: functional; settings: po, 1 h; method in brief: as §2
[6] = (§3) Potency against opioid receptor relative to morphine; format: functional
Method in brief: (§4)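 Guinea pig ileal longitudinal muscle, electrically stimulated twitch. Agonist potency taken as IC50 for twitch inhibition and as potency ratio relative to morphine (morphine = 1). Values are means ± SE, with number of experiments.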

[7] = target: T1, Opioid receptors; mu/kappa/delta (Homo sapiens, UniProt P41145+P41143+P35372); assay: Opioid receptor agonistic potency in guinea pig ileal longitudinal muscle(GPI) preparation; format: functional, Cavia porcellus; settings: target entry is the homologue from another species; method in brief: as §4
[8] = Antagonistic potency, 90 min after intravenous administration of compound (18.3 u mol/kg), in mice (tail flick assay); format: functional
Method in brief: (§5)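 Male Swiss–Webster mice, tail-flick antinociception. Morphine given sc and tested 30 min after injection. Antagonist given icv (0.01 nmol), iv (18.3 μmol/kg) or po (91.7 μmol/kg), timed so both drugs were at peak (antagonist peaks 60, 90 and 120 min).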

[9] = Antagonistic potency, 120 min after […] administration of compound (91.7 u mol/kg), in mice (tail flick assay); format: functional; method in brief: as §5
Mus musculus [10] = assay: Antagonistic potency, 120 min after […] administration of compound (91.7u mol/kg), in mice (tail flick assay); format: functional; settings: 2 h; method in brief: as §5
[11] = Antagonistic potency,60 min after intracerebro ventricular administration of compound ([…]), in mice (tail flick assay); format: functional; method in brief: as §5
Mus musculus [12] = assay: Peak effect of agonistic potency 10 min after intracerebro ventricular administration, in mice (acetic acid writhing assay); format: functional
Method in brief: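 Mouse acetic acid writhing assay. Compound given icv or po. […] Expressed as nmol/mouse (icv) or […] (po).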

Mus musculus [13] = assay: Antagonistic potency, 90 min after […] administration of compound (18.3 u mol/kg), in mice (tail flick assay); format: functional; settings: 1.5 h; method in brief: as §5
Mus musculus [14] = assay: Dose required to produce equivalent antagonism of morphine activity after intravenous administration of compound; format: functional
Method in brief: (§6)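 Mouse tail-flick assay against sc morphine. Antagonist dosed icv, iv or po. Equiactive dose calculated as the dose required to double the morphine ED50, [dose/(DR − 1)]. icv doses were also expressed per kg body weight.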

Cavia porcellus [15] = species: Cavia porcellus; assay: Antagonistic activity against morphine in guinea pig ileal longitudinal muscle(GPI) preparation; Agonism was too strong to test for antagonism; format: functional; settings: Muscle tissue, filed as agonist; method in brief: as §1
Mus musculus [16] = assay: Antagonistic potency, 60 min after intracerebro ventricular administration of compound (0.01n mol), in mice (tail flick assay); format: functional; settings: central, 1 h; method in brief: as §5
Mus musculus [17] = assay: Dose required to produce equivalent antagonism of morphine activity after peroral administration of compound; format: functional; method in brief: as §6
Mus musculus [18] = assay: Peak antinociceptive potency of compound, 40 min after intravenous administration into mice; format: functional; method in brief: as §2
Mus musculus [19] = assay: Peak antinociceptive potency of compound, 40 min after intracerebro ventricular administration into mice; format: functional; method in brief: as §2
[20] = target: T1, Opioid receptors; mu/kappa/delta; assay: as §3; format: functional; settings: Cavia porcellus; method in brief: as §4
Mus musculus [21] = assay: Peak antinociceptive potency of compound, 40 min after intracerebro ventricular administration nto mice; format: functional; method in brief: as §2

T1 sequence (P35372 whole entry, looked up): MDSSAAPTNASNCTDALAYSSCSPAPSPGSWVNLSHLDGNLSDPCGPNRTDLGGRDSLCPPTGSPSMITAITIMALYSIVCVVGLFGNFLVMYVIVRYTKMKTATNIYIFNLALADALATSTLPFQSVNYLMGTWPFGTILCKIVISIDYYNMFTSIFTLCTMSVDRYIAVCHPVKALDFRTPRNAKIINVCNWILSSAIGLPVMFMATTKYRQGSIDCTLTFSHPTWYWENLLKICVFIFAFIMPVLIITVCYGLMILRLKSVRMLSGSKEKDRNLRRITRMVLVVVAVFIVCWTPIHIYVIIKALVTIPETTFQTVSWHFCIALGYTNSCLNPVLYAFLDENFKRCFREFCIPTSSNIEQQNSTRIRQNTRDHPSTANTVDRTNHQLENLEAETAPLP
T1 sequence (P41143 whole entry, looked up): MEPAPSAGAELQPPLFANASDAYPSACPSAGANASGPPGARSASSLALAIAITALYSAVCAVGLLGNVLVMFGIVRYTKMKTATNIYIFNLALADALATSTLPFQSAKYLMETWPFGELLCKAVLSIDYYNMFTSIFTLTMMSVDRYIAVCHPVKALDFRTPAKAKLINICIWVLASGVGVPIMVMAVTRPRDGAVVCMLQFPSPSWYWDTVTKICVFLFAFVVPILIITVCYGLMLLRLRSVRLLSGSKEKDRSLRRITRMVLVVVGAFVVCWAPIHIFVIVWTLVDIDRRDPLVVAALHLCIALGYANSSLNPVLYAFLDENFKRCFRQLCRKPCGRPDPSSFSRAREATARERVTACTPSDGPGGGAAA
T1 sequence (P41145 whole entry, looked up): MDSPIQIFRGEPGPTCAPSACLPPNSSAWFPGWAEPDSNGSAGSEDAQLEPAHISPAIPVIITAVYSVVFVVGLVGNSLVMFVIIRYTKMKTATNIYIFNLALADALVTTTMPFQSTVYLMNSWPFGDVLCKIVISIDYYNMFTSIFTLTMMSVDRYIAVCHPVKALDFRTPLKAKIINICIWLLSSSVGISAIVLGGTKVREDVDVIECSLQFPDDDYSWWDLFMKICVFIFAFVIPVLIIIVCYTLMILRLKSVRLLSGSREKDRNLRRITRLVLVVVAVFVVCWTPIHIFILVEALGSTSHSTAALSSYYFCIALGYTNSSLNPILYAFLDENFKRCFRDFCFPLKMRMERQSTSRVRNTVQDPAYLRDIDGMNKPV

O=C(O)CCCC(=O)NC1CC[C@@]2(O)[C@H]3Cc4ccc(O)c5c4[C@@]2(CCN3CC2CC2)[C@H]1O5 (some centres not stated)
IC50 (Cavia porcellus [1]): 0.041 µM
Ke (Cavia porcellus [2]): 28 nM

O=C(O)COCC(=O)NC1CC[C@@]2(O)[C@H]3Cc4ccc(O)c5c4[C@@]2(CCN3CC2CC2)[C@H]1O5 (some centres not stated)
IC50 (Cavia porcellus [1]): 0.038 µM
Ke (Cavia porcellus [2]): 6.2 nM

CN1CC[C@]23c4c5ccc(O)c4O[C@H]2C(NC(=O)/C=C\C(=O)O)CC[C@@]3(O)[C@H]1C5 (some centres not stated)
ED50 (Mus musculus [3]): 0.17 nM mouse-1
ED50 (Mus musculus [4]): 11 µmol/kg
ED50 (Mus musculus [5]): 20 µmol/kg
Ratio [6]: 2.6
IC50 [7]: 0.039 µM

CN1CC[C@]23c4c5ccc(O)c4O[C@H]2C(NC(=O)/C=C/C(=O)O)CC[C@@]3(O)[C@H]1C5 (some centres not stated)
Ratio [6]: 1.5
IC50 [7]: 0.13 µM

NC(CC(=O)O)C(=O)NC1CC[C@@]2(O)[C@H]3Cc4ccc(O)c5c4[C@@]2(CCN3CC2CC2)[C@H]1O5 (some centres not stated)
Dose ratio [8]: 12.2
Dose ratio [9]: 3
IC50 (Cavia porcellus [1]): 0.0074 µM
ED50 (Mus musculus [10]): 41.4 µmol/kg
Dose ratio [11]: 4.2
ED50 (Mus musculus [12]): 0.024 nM mouse-1
ED50 (Mus musculus [13]): 168 µmol/kg
Dose (Mus musculus [14]): 1.63 µM/kg
Ke (Cavia porcellus [15]): Agonism was too strong to test for antagonism
ED50 (Mus musculus [16]): 58 µmol/kg
Dose (Mus musculus [17]): 45.85 µM/kg

O=C(O)CCC(=O)NC1CC[C@@]2(O)[C@H]3Cc4ccc(O)c5c4[C@@]2(CCN3CC2CC2)[C@H]1O5 (some centres not stated)
IC50 (Cavia porcellus [1]): 0.056 µM
Ke (Cavia porcellus [2]): 24.8 nM

O=C(O)/C=C/C(=O)NC1CC[C@@]2(O)[C@H]3Cc4ccc(O)c5c4[C@@]2(CCN3CC2CC2)[C@H]1O5 (some centres not stated)
IC50 (Cavia porcellus [1]): 0.006 µM
Ke (Cavia porcellus [2]): 8.4 nM

CN1CC[C@]23c4c5ccc(O)c4O[C@H]2C(NC(=O)C(N)CC(=O)O)CC[C@@]3(O)[C@H]1C5 (some centres not stated)
ED50 (Mus musculus [3]): 1110.44 nM mouse-1
ED50 (Mus musculus [18]): < 20 µmol/kg
Ratio [6]: 6.1
IC50 [7]: 0.031 µM

O=C(O)CNC1CC[C@@]2(O)[C@H]3Cc4ccc(O)c5c4[C@@]2(CCN3CC2CC2)[C@H]1O5 (some centres not stated)
IC50 (Cavia porcellus [1]): 0.037 µM
Ke (Cavia porcellus [2]): 24.4 nM

CN1CC[C@]23c4c5ccc(O)c4O[C@H]2C(NC(=O)COCC(=O)O)CC[C@@]3(O)[C@H]1C5 (some centres not stated)
ED50 (Mus musculus [19]): 0.25 nM mouse-1
ED50 (Mus musculus [18]): < 20 µmol/kg
ED50 (Mus musculus [5]): > 25 µmol/kg
Ratio [20]: 3.1
IC50 [7]: 0.027 µM

CN1CC[C@]23c4c5ccc(O)c4O[C@H]2C(NC(=O)CCC(=O)O)CC[C@@]3(O)[C@H]1C5 (some centres not stated)
ED50 (Mus musculus [21]): 0.27 nM mouse-1
ED50 (Mus musculus [18]): 9.8 µmol/kg
ED50 (Mus musculus [5]): 30.3 µmol/kg
Ratio [6]: 1.6
IC50 [7]: 0.144 µM
